According to ChEMBL document CHEMBL1152600, “Dibenzazecine scaffold rebuilding--is the flexibility always essential for high dopamine receptor affinities?” (Bioorg Med Chem, 2009):
Activity calls are given as the source filed them. The calls are words filed in the database; no cut-off is given here.

What was measured:
[1] = biological target: T1, D(1A) dopamine receptor (Homo sapiens, UniProt P21728); experiment: Antagonist activity at human dopamine D1 receptor expressed in HEK293 cells assessed as SKF-38393-induced intracellular calcium by fluorescence microplate reader; format: functional, cell-based
Outline: (§1)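 They were then injected with standard agonist at 1 µM final: SKF 38393 for D1, quinpirole for D2L. Fluorescence was read at ex 485/em 520 nm for 30 s. Peak signal was fitted with a sigmoidal curve. At least two experiments, 4 or 6 replicates each.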

[2] = biological target: T2, D(2) dopamine receptor (Homo sapiens, UniProt P14416); experiment: Agonist activity at human dopamine D2L receptor expressed in HEK293 cells assessed as intracellular calcium by fluorescence microplate reader; format: functional, cell-based
Outline: (§2)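 Human receptor in HEK293 cells, loaded 45 min at 37 °C with Oregon Green 488 BAPTA-1/AM plus Pluronic F-127 in Krebs-HEPES buffer (pH 7.4). Cells were suspended, plated and held 30 min at 37 °C, 5% CO2. Test compound was injected at rising concentrations. Fluorescence was read at ex 485/em 520 nm for 30 s. Maximum intensity was fitted with a sigmoidal curve. At least two experiments, 4 or 6 replicates each.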

[3] = biological target: T2, D(2) dopamine receptor; experiment: Antagonist activity at human dopamine D2L receptor expressed in HEK293 cells assessed as quinpirole-induced intracellular calcium by fluorescence microplate reader; format: functional, cell-based; outline: as §1
[4] = biological target: T1, D(1A) dopamine receptor; experiment: Displacement of [3H]SCH23390 from human dopamine D1 receptor expressed in CHO cells by scintillation counting; format: cell-based
[5] = biological target: T1, D(1A) dopamine receptor; experiment: Agonist activity at human dopamine D1 receptor expressed in HEK293 cells assessed as intracellular calcium by fluorescence microplate reader; format: functional, cell-based; outline: as §2
[6] = biological target: T2, D(2) dopamine receptor; experiment: Displacement of [3H]spiperone from human dopamine D2L receptor expressed in CHO cells by scintillation counting; format: cell-based
[7] = biological target: D(1B) dopamine receptor (Homo sapiens, UniProt P21918); experiment: Displacement of [3H]SCH23390 from human dopamine D5 receptor expressed in CHO cells by scintillation counting; format: cell-based
[8] = biological target: D(3) dopamine receptor (Homo sapiens, UniProt P35462); experiment: Displacement of [3H]spiperone from human dopamine D3 receptor expressed in CHO cells by scintillation counting; format: cell-based
[9] = biological target: T3, D(4) dopamine receptor (Homo sapiens, UniProt P21917); experiment: Displacement of [3H]spiperone from human dopamine D4 receptor expressed in CHO cells by scintillation counting; format: cell-based
T3 sequence (P21917 whole entry): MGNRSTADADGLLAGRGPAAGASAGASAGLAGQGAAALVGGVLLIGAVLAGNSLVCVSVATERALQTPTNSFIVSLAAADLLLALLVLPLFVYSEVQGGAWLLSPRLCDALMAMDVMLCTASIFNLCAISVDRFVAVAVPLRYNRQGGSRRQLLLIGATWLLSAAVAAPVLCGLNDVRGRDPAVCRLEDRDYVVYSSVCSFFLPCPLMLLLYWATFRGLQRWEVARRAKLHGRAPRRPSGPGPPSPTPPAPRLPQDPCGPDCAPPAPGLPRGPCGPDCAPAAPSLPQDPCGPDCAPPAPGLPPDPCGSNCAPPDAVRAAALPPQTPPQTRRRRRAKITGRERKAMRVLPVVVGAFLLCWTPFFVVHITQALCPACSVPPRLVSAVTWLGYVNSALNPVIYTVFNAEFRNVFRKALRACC

[10] = biological target: D(3) dopamine receptor (Rattus norvegicus, UniProt P19020); experiment: Displacement of [3H]spiperone from rat dopamine D3 receptor expressed in CHO cells by scintillation counting; format: cell-based
Chain of D(3) dopamine receptor (Rattus norvegicus, UniProt P19020) (P19020 whole entry): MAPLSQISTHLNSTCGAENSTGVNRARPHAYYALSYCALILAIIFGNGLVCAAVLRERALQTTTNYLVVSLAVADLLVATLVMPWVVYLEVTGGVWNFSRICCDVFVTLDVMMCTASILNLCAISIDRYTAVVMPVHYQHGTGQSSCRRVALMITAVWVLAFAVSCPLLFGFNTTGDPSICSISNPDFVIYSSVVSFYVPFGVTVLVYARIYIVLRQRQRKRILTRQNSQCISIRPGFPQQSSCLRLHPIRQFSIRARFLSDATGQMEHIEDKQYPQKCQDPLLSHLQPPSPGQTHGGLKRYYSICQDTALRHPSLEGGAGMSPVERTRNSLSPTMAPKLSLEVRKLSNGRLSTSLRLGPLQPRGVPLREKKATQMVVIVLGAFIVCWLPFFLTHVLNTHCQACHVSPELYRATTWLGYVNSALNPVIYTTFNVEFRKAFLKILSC

Chain of D(1B) dopamine receptor (P21918 whole entry): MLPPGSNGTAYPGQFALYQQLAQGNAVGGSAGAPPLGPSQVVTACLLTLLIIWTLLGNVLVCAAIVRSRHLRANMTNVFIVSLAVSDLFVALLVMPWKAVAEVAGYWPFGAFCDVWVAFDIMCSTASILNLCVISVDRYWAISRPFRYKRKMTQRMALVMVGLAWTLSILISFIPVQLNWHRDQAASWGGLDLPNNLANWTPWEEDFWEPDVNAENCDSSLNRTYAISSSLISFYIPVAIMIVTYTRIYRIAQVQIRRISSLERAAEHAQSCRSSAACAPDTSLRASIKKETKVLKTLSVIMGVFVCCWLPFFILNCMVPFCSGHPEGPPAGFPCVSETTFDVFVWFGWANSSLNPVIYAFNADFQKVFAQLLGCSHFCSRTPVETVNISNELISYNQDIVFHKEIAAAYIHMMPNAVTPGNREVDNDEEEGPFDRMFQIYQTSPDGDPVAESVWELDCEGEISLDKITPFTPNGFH
T1 sequence (P21728 whole entry): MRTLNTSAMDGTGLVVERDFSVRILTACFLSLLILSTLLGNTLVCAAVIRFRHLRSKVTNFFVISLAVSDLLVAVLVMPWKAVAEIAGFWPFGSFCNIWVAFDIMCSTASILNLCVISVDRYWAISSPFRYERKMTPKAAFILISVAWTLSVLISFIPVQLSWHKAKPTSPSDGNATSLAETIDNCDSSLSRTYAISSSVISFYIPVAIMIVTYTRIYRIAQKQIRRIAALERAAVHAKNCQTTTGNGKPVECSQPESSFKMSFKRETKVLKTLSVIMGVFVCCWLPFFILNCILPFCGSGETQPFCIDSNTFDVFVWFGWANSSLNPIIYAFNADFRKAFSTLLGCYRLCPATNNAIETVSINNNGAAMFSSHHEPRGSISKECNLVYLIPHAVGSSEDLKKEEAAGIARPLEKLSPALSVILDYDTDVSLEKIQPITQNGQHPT
T2 sequence (P14416 whole entry): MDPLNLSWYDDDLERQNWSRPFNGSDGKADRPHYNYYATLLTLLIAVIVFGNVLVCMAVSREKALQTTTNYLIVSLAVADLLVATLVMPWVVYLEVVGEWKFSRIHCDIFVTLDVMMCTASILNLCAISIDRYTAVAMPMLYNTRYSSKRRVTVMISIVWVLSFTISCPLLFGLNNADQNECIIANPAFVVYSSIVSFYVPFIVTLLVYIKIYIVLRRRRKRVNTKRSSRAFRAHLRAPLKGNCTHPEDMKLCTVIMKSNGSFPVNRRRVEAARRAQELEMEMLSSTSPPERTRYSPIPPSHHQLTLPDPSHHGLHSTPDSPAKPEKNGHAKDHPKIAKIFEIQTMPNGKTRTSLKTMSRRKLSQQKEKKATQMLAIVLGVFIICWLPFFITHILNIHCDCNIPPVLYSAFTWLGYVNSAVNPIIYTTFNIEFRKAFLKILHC
Chain of D(3) dopamine receptor (Homo sapiens, UniProt P35462) (P35462 whole entry): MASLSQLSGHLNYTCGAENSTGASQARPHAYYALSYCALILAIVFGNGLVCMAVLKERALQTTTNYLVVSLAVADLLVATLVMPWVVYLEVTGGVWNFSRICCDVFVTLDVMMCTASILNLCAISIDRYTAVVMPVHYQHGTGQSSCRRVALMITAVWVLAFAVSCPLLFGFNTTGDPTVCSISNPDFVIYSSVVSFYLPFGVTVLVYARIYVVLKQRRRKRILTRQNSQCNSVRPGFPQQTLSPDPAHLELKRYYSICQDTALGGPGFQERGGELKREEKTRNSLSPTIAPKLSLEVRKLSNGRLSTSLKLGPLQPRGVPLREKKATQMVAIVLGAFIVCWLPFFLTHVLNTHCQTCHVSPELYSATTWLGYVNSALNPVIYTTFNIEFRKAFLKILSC

Row | Structure (SMILES) | Activity [1] | Activity [2] | Activity [3] | Ki [4] [µM] | Activity [5] | Ki [6] [µM] | Ki [7] [µM] | Ki [8] [µM] | Ki [9] [µM] | Ki [10] [µM]
1 | COc1ccc2c(c1)CCN1CCc3ccccc3C21 (stereo unspecified) | Active | inactive | Active | 2.12 | inactive | – | – | – | – | –
2 | COc1ccc2c(c1)CCN(C)Cc1ccccc1CC2 | Active | inactive | Active | 1.73 | inactive | > 10 | 1.51 | > 10 | > 10 | –
3 | COc1ccc2c(c1)CCN(C)CCc1ccccc1C2 | Active | inactive | Active | – | inactive | – | – | – | 0.0434 | –
4 | COc1cc2c(cc1O)[C@@H]1Cc3ccc(O)c(OC)c3CN1CC2 [STEPHOLIDINE] | Active | inactive | Active | 0.0059 | inactive | 0.974 | 0.0044 | – | 3.75 | 0.03
5 | COc1ccc2c(c1)CCN(C)C2Cc1ccccc1C (stereo unspecified) | Active | inactive | Active | 2.35 | inactive | 7.37 | > 10 | > 10 | 6.64 | –
6 | COc1ccc2c(c1)CCN1Cc3ccccc3CC21 (stereo unspecified) | Active | inactive | Active | 0.183 | inactive | 0.32 | 0.185 | 0.251 | 2.56 | –
7 | CN1CCCc2cc(O)ccc2Cc2ccccc2C1 | Active | – | – | 2.07 | inactive | – | 1.81 | – | – | –
8 | CN1CCc2ccccc2Cc2ccc(O)cc2CC1 | Active | inactive | Active | – | inactive | – | – | – | – | –
9 | Oc1cc2c(cc1O)[C@H]1c3ccccc3CN[C@@H]1CC2 | Active | inactive | Active | – | inactive | – | – | – | – | –
10 | COc1ccc2c(c1)CCCN1Cc3ccccc3C21 (stereo unspecified) | Active | – | – | – | inactive | – | – | – | – | –
11 | Cc1ccccc1CC1c2ccc(O)cc2CCN1C (stereo unspecified) | Active | inactive | Active | 3.02 | inactive | 2.72 | – | – | – | –
12 | COc1ccc2c(c1)CCCN(C)Cc1ccccc1C2 | Active | inactive | Active | 1.26 | inactive | > 10 | > 10 | > 10 | > 10 | –
13 | CCc1cc(OC)ccc1C1Cc2ccccc2CN1C (stereo unspecified) | Active | inactive | Active | > 10 | inactive | > 10 | > 10 | > 10 | > 10 | –
14 | CN1CCc2cc(O)ccc2CCc2ccccc2C1 | Active | inactive | Active | – | inactive | – | – | – | – | –
15 | Oc1ccc2c(c1)CCN1Cc3ccccc3CC21 (stereo unspecified) | Active | inactive | Active | 0.136 | inactive | 0.486 | 0.0411 | 0.306 | 5.09 | –
16 | Oc1ccc2c(c1)CCN1CCc3ccccc3C21 (stereo unspecified) | Active | inactive | Active | > 10 | inactive | > 10 | > 10 | > 10 | > 10 | –
